Compounds with a hit are over-represented: about 2.6% of the library has one in this group of screens.
OXTR potentiator = human OXTR potentiation; P30559; CHO-OTR cells, Fluo-8 calcium fluorescence, potentiator mode; 0% = oxytocin EC15, 100% = EC100; activation, % at 3 µM; actives 0.061% (n = 320,000); AID 2445;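 active means activation above that plate's cutoff, the mean activation of tested compounds plus 3 SD, cut at about 6.6% in these data, passing the limit was not always enough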;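 further: 100% uses oxytocin at 75 nM as the full agonist control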
Target sequence (P30559 whole entry, looked up): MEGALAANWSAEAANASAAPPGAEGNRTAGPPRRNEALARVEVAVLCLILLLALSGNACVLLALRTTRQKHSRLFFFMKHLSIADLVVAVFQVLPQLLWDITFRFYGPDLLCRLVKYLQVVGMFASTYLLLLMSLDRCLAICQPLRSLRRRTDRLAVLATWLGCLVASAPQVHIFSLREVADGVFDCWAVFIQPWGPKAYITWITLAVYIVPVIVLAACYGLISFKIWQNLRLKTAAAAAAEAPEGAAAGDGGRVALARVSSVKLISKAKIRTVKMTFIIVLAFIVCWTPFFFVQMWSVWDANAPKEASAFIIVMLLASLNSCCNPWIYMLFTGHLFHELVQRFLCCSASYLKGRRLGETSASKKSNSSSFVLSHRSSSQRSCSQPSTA
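Dosing: Single dose, 3.0 µM nominal final compound concentration | Material: Human OTR in CHO cells | Technique: Kinetic Fluo-8 calcium fluorescence | Benchmarks: EC15 oxytocin alone as 0%, 75 nM oxytocin as 100% | Probe or stimulus: Oxytocin at about EC15, sub-maximal agonist stimulus | Incubation: Compound 6 min at room temperature before oxytocin, 100 s read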
OX1R antag-1 = blocks the human orexin 1 receptor. O43613. CHO/OX1R cells, Fluo-8 calcium fluorescence, orexin A. inhibition, % at 5 µM. actives 0.43% (n = 330,000);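 active means inhibition above its plate's threshold, mean inhibition of all tested compounds on the plate plus 3 SD, cut at about 37% in these data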;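 further: 0% = orexin A challenge wells and 100% = SB-334867-A antagonist wells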
OX1R antag-2 = antagonists of human orexin 1 receptor (OX1R) | OX1R-expressing cells, FRET antagonist read-out | actives 1.8% (n = 330,000) | O43613 | inhibition, % at 6.6 µM; in the data active means inhibition mostly above about 38%, no sharp cut-off; inactive means mostly below about 40%;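 further: 0% = agonist challenge alone and 100% = reference antagonist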
CHO parental Ca = counter-screen for OX1R antagonists: effect in parental CHO cells. parental CHO-K1, ATP-induced calcium, Fluo-8 fluorescence. inhibition, % at 5.6 µM. actives 0.63% (n = 330,000). AID 463079;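 active means inhibition above that plate's mean sample inhibition plus 3 SD, cut at about 26% in these data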;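 further: 0% = ATP-challenged DMSO wells and 100% = DMSO wells without ATP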
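Material: Parental CHO cells | Reagent: ATP | Compound dosing: Single nominal dose of 5.6 µM per compound | Detection: Intracellular calcium via Fluo-8 no-wash fluorescent dye | Read-out: % inhibition of ATP-induced calcium mobilization | Benchmarks: Low control ATP plus DMSO, high control DMSO only | Replicates: Singlicate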
OXTR agonist = activates the human oxytocin receptor; actives 0.32% (n = 320,000); AID 2435; activation, % at 3 µM; CHO-OTR cells, Fluo-8 calcium fluorescence; normalized: DMSO 0%, oxytocin 100%;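 active means activation above the mean of all tested compounds plus 3 SD, cutoff set per screening run, cut at about 20% in these data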;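 further: peak over basal fluorescence ratio from a 100 s FLIPR kinetic read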
V1R ag counter = V1a receptor agonism, counter-screen for OXTR agonists | P37288 | CHO-V1R cells, Fluo-8 calcium fluorescence, agonist mode; 0% DMSO, 100% 3 nM vasopressin | activation, % at 3 µM | actives 0.25% (n = 320,000);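 active means activation above the mean activation of all tested compounds plus 3 SD, per screening run, cut at about 20% in these data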;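 further: signal is peak over basal fluorescence ratio across a 100 second FLIPR read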
Active calls of the source: *; ! = not confirmed by another sample.

SMILES | OXTR potentiator | OX1R antag-1 | OX1R antag-2 | CHO parental Ca | OXTR agonist | V1R ag counter
Nc1ccc(C(=O)OCC(=O)N2CCOCC2)cc1[N+](=O)[O-] | -2 | 6 | 49* | 3 | 2 | 1
O=C(COC(=O)C1CC1)NCc1ccc(Cl)cc1Cl | 2 | -34 | -1 | -15 | -1 | 0
O=C(N/N=C/C(Cl)=C/c1ccc([N+](=O)[O-])cc1)C(=O)Nc1cccc(C(=O)O)c1 | 9 | -17 | 66* | 3 | 2 | 0
CC(C)C[C@H]1CN=C(Nc2ccccc2)N1CCc1ccc(F)cc1 | -18 | 75* | 15 | 57* | 44* | 59*
O=C(COC(=O)C1CC2C=CC1C2)Nc1cccc(S(=O)(=O)N2CCCCCC2)c1 (centres undefined) | -18 | 4 | 21 | 33* | 8 | 9
O=C(CCNC(=O)c1ccccc1Cl)Nc1cccc(S(=O)(=O)N2CCCC2)c1 | -4 | -8 | 3 | -8 | -1 | 0
C=CCc1cc(C=O)cc(OCC)c1O | -5 | -7 | 11 | -2 | 0 | 3
O=C(COc1ccccc1F)OCC(=O)c1ccc([N+](=O)[O-])cc1 | 1 | 9 | 31* | 1 | 0 | 0
COc1cc2sc3cc(NCc4ccc5c(c4)OCO5)ccc3c(=O)c2cc1OC | 0 | 1 | 50* | -1 | -1 | 0
COc1ccc(NC(=O)CSCC(=O)Nc2ccccc2N2CCCCC2)cc1 | -3 | -8 | 36* | -30 | -2 | -1
COc1cccc2sc3cc(NCc4ccc5c(c4)OCO5)ccc3c(=O)c12 | -3 | -15 | 23 | -17 | 1 | 0
CCOC(=O)CN1C(=O)NC(C)(c2ccc(OC(F)F)cc2)C1=O (centres undefined) | -9 | -12 | 12 | 14 | 6 | 3
COC(=O)c1ccc(NS(=O)(=O)c2ccc3c(c2)n(C)c(=O)n3C)cc1 | -17 | -38 | 12 | -13 | 9 | 5
CN1CCN(c2ccc([N+](=O)[O-])cc2S(=O)(=O)N2CCOCC2)CC1 | 1 | -13 | 94* | 1 | 1 | 0
O=C(NCCC(=O)N1CCN(c2ccccn2)CC1)c1ccc([N+](=O)[O-])cc1 | -2 | -5 | 35* | -10 | 1 | 0
CCCCNc1c(-c2ccc(SC(C)CC)cc2)nc2ccccn12 (centres undefined) | -11 | 56* | 61 | 87* | -2 | -1
CCOc1ccc(N2CC(NS(=O)(=O)c3cccnc3)CC2=O)cc1 (centres undefined) | -1 | -9 | 6 | -12 | 0 | 0
N/C(=N\OC(=O)/C=C/c1ccccc1Cl)c1ccncc1 | -6 | -4 | 19 | -13 | -2 | -1
O=C(NCCN1CCOCC1)c1cc2c(=O)n3ccccc3nc2n1Cc1ccccc1 | -2 | -28 | 21 | -13 | 0 | 0
Cc1ccc(OCC(=O)NNC(=O)c2cc3ccccc3o2)cc1 | -4 | 11 | 13 | -8 | -1 | 0
Cc1c(C)n(C)c2ccc(C(=O)NCCCN3CCCC3)cc12 | -3 | -19 | 18 | -15 | -1 | 0
O=C(COC(=O)C1=COCCO1)NC1CCCCCCC1 | -9 | -10 | 10 | -6 | 0 | -1
O=C(CSc1cn(CCNC(=O)c2ccccc2F)c2ccccc12)NCC1CCCO1 (centres undefined) | -11 | 6 | 21 | -22 | 2 | 3
CC(O)CNc1cc(N)c([N+](=O)[O-])cc1[N+](=O)[O-] (centres undefined) | -2 | 3 | 73* | -1 | 2 | 1
COc1ccc2c(c1)c1nnc(SCC(=O)Nc3ccccc3F)nc1n2C | -3 | -11 | 11 | -15 | 0 | 0
SMILES | OXTR potentiator | OX1R antag-1 | OX1R antag-2 | CHO parental Ca | OXTR agonist | V1R ag counter
COc1ccc(OC)c(NC(=O)c2ccc(-c3csc(C)n3)cc2)c1 | -11 | 17 | 51* | -25 | -2 | 0
O=C1OC(Nc2cc(Br)cc3cccnc23)c2ccccc21 (centres undefined) | -6 | -6 | 62* | 4 | -1 | 0
COc1ccc(/C=N/Nc2ncccc2[N+](=O)[O-])c(OC)c1 | 2 | -7 | 50* | -13 | -2 | -2
COc1ccc(-c2sc3ccccc3c2-c2ccc(OCCN(C)C)cc2)cc1 | -4 | 70* | 2 | 50* | 1 | 4
O=C(CN1C(=O)CSc2ncccc21)Nc1ccccc1F | -8 | -17 | 8 | -10 | 0 | 0
CC(OC(=O)C1CCN(S(=O)(=O)c2ccc(Cl)cc2)CC1)C(=O)NC1CCCCC1C (centres undefined) | -4 | -33 | 4 | -15 | 1 | 6
CC(C)n1cnc2c(NCc3ccccc3)cc(N[C@H](C)CO)cc21 | -9 | 6 | 75* | -12 | 8 | 2
CCN(CC)C(=O)c1cc([N+](=O)[O-])cc2c1-c1ccc([N+](=O)[O-])cc1C2=C(C#N)C#N | -6 | -27 | 71* | -15 | -2 | -2
Cc1c(C(=O)O)c(C(=O)O)nc2ccc(N3CCOCC3)cc12 | -14 | 9 | 22 | 13 | 0 | 1
COc1ccc(OC)c(C(=O)NC(CC(N)=O)c2ccc(N3CCCCCC3)c([N+](=O)[O-])c2)c1 (centres undefined) | -4 | -25 | 21 | -20 | 0 | 0
CCOc1cc(/C=N/Nc2nnc(C)n2N)ccc1O | 3 | -15 | 61* | -6 | 1 | 1
O=C(NCc1csc2ccccc12)Nc1cc(Cl)cc(Cl)c1 | -13 | 5 | 52* | 5 | 0 | 0
CCOc1ccc(OCC)c(NC(=O)CCNS(=O)(=O)c2cc(Br)cnc2N)c1 | -7 | -31 | 15 | -18 | 2 | 2
CC1CCC(C(C)C)C(OC(=O)Cn2c(-c3ccc(Br)cc3)[n+](C)c3ccccc32)C1 (centres undefined) | 0 | 8 | 17 | 30*! | -1 | 0
COc1ccccc1C(CNC(=O)c1ccc(NS(=O)(=O)c2ccc3c(c2)OCCO3)cc1)N(C)C (centres undefined) | 3 | -3 | 15 | -12 | 0 | 1
O=C(O)c1cccc2c1C(=O)c1ccccc1-2 | -1 | -1 | 11 | -7 | -1 | 0
COc1ccc(Nc2nc(N3CCCC3)c3ccccc3n2)cc1 | -17 | 1 | 30 | -2 | 6 | 3
COc1ccc(NC(=O)c2ccc([N+](=O)[O-])o2)cc1 | -5 | -14 | 49* | -1 | -1 | 0
CCc1ccccc1N(C1=NCCCS1)S(=O)(=O)c1ccc(C(C)(C)C)cc1 | -13 | 0 | 51* | 4 | -1 | 1
O=C(O)CCC(=O)N1N=C(c2ccccc2)CC1c1cccs1 (centres undefined) | -5 | -6 | 16 | -10 | 0 | 0
CC1C/C(=C/c2cccn2C)C(=O)/C(=C/c2cccn2C)C1 (centres undefined) | -23 | 111* | 0 | 83* | 58* | 79*

From PubChem BioAssay
